Shown are actives, neighbours in structure and some others; about 4.1% of the full set was active somewhere.
NF-kB expr up = compounds increasing NF-kB expression in human neuronal cells | NF-kB reporter expression; hits give high values | fold change at 12.5 µM | 1.6% of 190,000 active | AID 1239; in the data active means fold change above about 3.3
STAT1 act = STAT1 signaling activation; NIH 3T3 STAT1-luciferase reporter, IFN-gamma, luminescence; 100% = IFN-gamma alone, no compound; activation (% of control), % at 5.5 µM; 2.6% of 200,000 active;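 active means activation above the screen-wide mean activation plus 3 SD, cut at about 130% in these data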;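 further: raw ratio to IFN-gamma control signal so 100% means no change and 0% no light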
FLuc inhib CS = inhibits firefly luciferase, flagging false hits in luciferase inhibition screens; P08659; 1.5% of 200,000 active; ATPLite firefly luciferase biochemical luminescence, 10 min; inhibition, % at 10 µM;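 active means inhibition above about 50% when tested at 10 µM, limit read from the data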
Target sequence (P08659 whole entry, looked up): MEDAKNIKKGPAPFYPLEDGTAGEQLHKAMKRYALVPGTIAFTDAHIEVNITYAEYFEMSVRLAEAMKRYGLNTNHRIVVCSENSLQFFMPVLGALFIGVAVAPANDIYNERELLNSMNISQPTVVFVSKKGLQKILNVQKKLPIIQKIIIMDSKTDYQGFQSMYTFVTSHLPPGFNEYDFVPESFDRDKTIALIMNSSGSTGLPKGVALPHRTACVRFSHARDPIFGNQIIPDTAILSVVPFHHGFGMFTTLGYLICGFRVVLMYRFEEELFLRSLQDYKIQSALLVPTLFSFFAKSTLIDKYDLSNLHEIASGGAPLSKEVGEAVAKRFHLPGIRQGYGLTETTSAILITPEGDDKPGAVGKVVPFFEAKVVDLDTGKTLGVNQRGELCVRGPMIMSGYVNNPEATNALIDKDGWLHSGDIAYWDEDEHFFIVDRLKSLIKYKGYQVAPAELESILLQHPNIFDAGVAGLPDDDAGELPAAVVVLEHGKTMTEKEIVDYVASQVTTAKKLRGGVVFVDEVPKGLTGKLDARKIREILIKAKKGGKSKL
FLuc act counter = firefly luciferase counter-screen for stimulation assays | 200,000 tested, under 10 active | activation factor at 10 µM | P08659 | ATPlite luciferase biochemical, luminescence, 10 min; 0 = ATP-free wells, 1 = DMSO control;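 active means luciferase activation factor, scaled between plate controls, of at least 2 with compound at 10 µM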
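Material: Luciferase/luciferin reagent mix | Doses: Test compounds dosed from 2 mM stocks in 100% DMSO | Timing: 10 min incubation after luciferase reagent addition, room temperature | Measured by: Luminescence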
APP 5'UTR act = activates APP 5'UTR luciferase reporter. SH-SY5Y APP 5'UTR luciferase reporter, luminescence; zero percent = DMSO vehicle wells. activation, % at 2 µM. 1% of 190,000 active. AID 1276;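 active means activation above a set limit, based on mean plus 3 SD of controls, cut at about 140% in these data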
* hit, by the source's call; nt = no result given.

SMILES | NF-kB expr up | STAT1 act | FLuc inhib CS | FLuc act counter | APP 5'UTR act
COc1ccc(-c2cc(-c3ccccc3O)[nH]n2)cc1OC | 6.8* | 109 | 28 | 0.7 | 194*
CCc1noc(C)c1C(=O)Nc1nnc(C2CCCCC2)s1 | 1.5 | 103 | -7 | 1.1 | 3
O=C(N/N=C/c1cn(-c2cccs2)nc1-c1ccccc1)c1ccccc1Br | 0.61 | 96 | 8 | 0.9 | 19
CC1(C)CC(=O)C(N=Nc2cc(Cl)c(Cl)c(Cl)c2)=C(O)C1 | 0.81 | 98 | -2 | 1 | -6
COC(=O)CC(c1ccc(C(C)C)cc1)n1cccc1 (stereo not drawn) | 1.1 | 100 | 0 | 1 | -8
CC(C)Oc1ccccc1C1Nc2ccccc2C(=O)N1c1ccc2c(c1)OCCO2 (stereo not drawn) | 4.6* | 116 | 7 | 0.9 | 150*
O=C(N/N=C/c1ccccn1)c1cc(-c2ccc3ccccc3c2)n[nH]1 | 0.74 | 148* | 6 | 0.9 | 5
C/C=C/c1ccc(OCCOc2cc(C=O)ccc2OC)c(OC)c1 | 1.8 | 131* | 25 | 0.7 | 28
O=C(COC(=O)c1ccccn1)c1ccc(Br)cc1 | 1.1 | 102 | 63* | 0.4 | 4
COc1cc(OC)c(OC)cc1CN1CCN(Cc2cccn2C)CC1 | 0.9 | 97 | 1 | 1 | -2
Cc1cccc(C(=O)OCC(=O)NCCCc2ccccc2)c1 | 0.91 | 106 | -2 | 1 | 0
COc1cccc(-c2nc3ccc([N+](=O)[O-])cc3o2)c1 | 3.4* | 136* | 31 | 0.7 | 144*
CCc1nnc(NS(=O)(=O)c2ccc(NC(=O)/C=C/c3ccc(OC)cc3OC)cc2)s1 | 1.3 | 104 | -7 | 1.1 | -8
CCOc1ccc(NC(=S)Nc2cc(C)[nH]n2)cc1 | nt | 132* | 4 | 1 | 15
CC(C)(C)c1ccc(-c2nc(-c3ccncc3)no2)cc1 | 2.1 | 130* | 37 | 0.6 | 216*
Cc1nn(-c2nc3ccccc3s2)c(N)c1-c1ccccc1 | 7.6* | 143* | 52* | 0.5 | 122
O=C(Nc1ccc(Cl)cc1F)c1ccccc1Br | 5.7* | 148* | 20 | 0.8 | 120
Cc1cccc(OCC(=O)Nc2ccc3c(c2)OCCO3)c1 | 1.6 | 104 | 54* | 0.5 | 107
Cc1cc(N2CCOCC2)ccc1/C=C1\SC(=O)N(C(C)C)C1=O | 0.71 | 120 | 36 | 0.6 | 16
CCCNC(=O)c1cc2c3ccccc3n(C)c2s1 | 0.84 | 98 | -2 | 1 | nt
CC(C)Cc1ccc(/C=C/C(=O)N2CCCCC2)cc1 | 4.2* | 139* | 14 | 0.9 | 86
COc1ccc(-c2cn3ccc4ccccc4c3n2)cc1 | 14* | 120 | 68* | 0.3 | 217*
COc1ccc(CN2CCn3ncc(C(=O)Nc4cc(C)cc(C)c4)c3C2=O)cc1 | 0.93 | 95 | 1 | 1 | -12
Cc1c(C(=O)O)cccc1-c1ccc(/C=C2/NC(=O)N(c3ccccc3)C2=O)o1 | 1.6 | 131* | 0 | 1 | 42
ClCc1nnc(-c2cc3c(s2)CCCC3)o1 | 1.5 | 97 | 14 | 0.9 | -20
SMILES | NF-kB expr up | STAT1 act | FLuc inhib CS | FLuc act counter | APP 5'UTR act
c1c2c(cc3sc(N4CCOCC4)nc13)OCCO2 | 1 | 53 | 84* | 0.2 | 81
CC(C)(C)c1ccc(C(=O)c2c[nH]c(C(=O)O)c2)cc1 | 0.88 | 142* | 33 | 0.7 | 88
NCCCCCNC(=O)/C=N\O | 1 | 98 | -8 | 1.1 | -5
CCN(CC)S(=O)(=O)c1cccc(NC(=O)COC(=O)C2CC3C=CC2C3)c1 (stereo not drawn) | 1 | 97 | -7 | 1.1 | 6
S=C(Nc1ccc(Cl)c(Cl)c1)NN1CCOCC1 | 1.1 | 104 | -6 | 1.1 | -10
O=C(CCC1CCCC1)Nc1ccc(OCC(=O)N2CCOCC2)cc1 | 1.3 | 104 | 73* | 0.3 | 36
N/C(=N\OC(=O)C1CCCCC1)c1cccnc1 | 1.2 | 114 | 47 | 0.5 | -2
CCn1c2ccccc2c2cc(Nc3cc(C)nc4ncnn34)ccc21 | 4.4* | 103 | -8 | 1.1 | -96
CCOC(=O)C1CCN(S(=O)(=O)c2cccc(-c3cn4cccc(C)c4n3)c2)CC1 | 0.82 | 92 | -3 | 1 | 6
COc1ccc(OC)c(NC(=O)c2ccno2)c1 | 1.1 | 103 | -5 | 1 | 7
COc1ccc(OC)c(N=CC2=C(O)CC(C)(C)CC2=O)c1 | 0.74 | 102 | -4 | 1 | -4
COC(=O)c1ccc(CSc2nc3ccccc3o2)cc1 | 3.8* | 92 | 26 | 0.7 | 126
Cc1cc(NC(=O)c2ccc3c(c2)OCCO3)no1 | 4* | 93 | 93* | 0.1 | 106
Cc1nn2c(-c3ccccc3)ccnc2c1-c1ccccc1 | 2.1 | 123 | 29 | 0.7 | 46
O=C(Nc1ccc(Cl)cc1Cl)NC1CCCC1 | 1 | 115 | 2 | 1 | 15
Cc1cc(C(=O)N/N=C/c2ccc[nH]2)n[nH]1 | 4.4* | 102 | 3 | 1 | -5
CCOc1ccc(S(=O)(=O)n2nnc3ccccc32)cc1C(C)C | 1.4 | 107 | -3 | 1 | 8
Cc1cc(C(=O)CSc2ccc(F)cc2)cc(C)c1OC(=S)N(C)C | 0.4 | 120 | 33 | 0.7 | 160*
C(=N\Nc1nc2ccccc2s1)/c1cccs1 | 7.1* | 146* | 48 | 0.5 | 212*
Cc1ccc(NC(=S)N/C(=N/S(=O)(=O)c2ccccc2)c2ccccc2)cc1 | 2.4 | 143* | -4 | 1 | 55
COc1ccccc1-c1cc(N)n[nH]1 | 1.1 | 108 | 1 | 1 | 8
O=c1oc(-c2ccco2)nc2sc3c(c12)CCCC3 | 1.9 | 95 | 79* | 0.2 | 16
COc1ccc2c(c1)OC/C(=C/c1cccs1)C2=O | 6.9* | 147* | 87* | 0.1 | 131
O=C(NN(c1ccccc1)c1ccccc1)c1ccc([N+](=O)[O-])o1 | 3.5* | 93 | -3 | 1 | 18
CCOC(=O)c1c(NC(=O)c2c(-c3ccccc3)noc2C)sc(C)c1-c1ccccc1 | 0.71 | 136* | -6 | 1.1 | -40
SMILES | NF-kB expr up | STAT1 act | FLuc inhib CS | FLuc act counter | APP 5'UTR act
CC(=O)Nc1ccc2nc(-c3cccs3)[nH]c2c1 | 1.9 | 124 | 52* | 0.5 | 69
COc1ccc(/C=C/c2nnc(NC(=O)COc3ccc(C)cc3)s2)cc1 | 1.6 | 102 | -1 | 1 | 15
O=C(NN1CCCCC1)c1cccc(COc2ccc(Cl)cc2)c1 | 1.5 | 130* | 8 | 0.9 | 50
Cc1ccc2cc(C#N)c(SCc3nnc(-c4ccccc4[N+](=O)[O-])o3)nc2c1 | 4.7* | 96 | -2 | 1 | 28
CCc1cccc(CC)c1NC(=O)/C(C#N)=C/c1ccccc1C(F)(F)F | 3.4* | 92 | -5 | 1 | 9
CSc1cccc(NS(=O)(=O)c2ccc3c(c2)oc(=O)n3C)c1 | 1.1 | 94 | -8 | 1.1 | -4
Cc1ccc(CSc2nnc(SCC(=O)N/N=C/C=C/c3ccco3)s2)cc1 | 0.9 | 108 | 16 | 0.8 | -22
CCOc1cc(-c2c(C#N)c(=O)[nH]c3c2c(C)nn3-c2ccc(F)cc2)ccc1O | 1.3 | 102 | -6 | 1.1 | 1
Cc1ccccc1OCc1nc2c3c(ncn2n1)-c1ccccc1CC31CCCC1 | 1.2 | 100 | -2 | 1 | 1
CCN(CC)c1cccc(OC2=NS(=O)(=O)c3ccccc32)c1 | 0.86 | 100 | 6 | 0.9 | -16
O=c1c2cnn(-c3ccccc3)c2nc(-c2cccs2)n1-c1cccc(Cl)c1 | 1 | 98 | -4 | 1 | 0

Assay outcomes deposited in PubChem BioAssay by several laboratories.
